The results in this text go back to PubChem BioAssay AID588578 (Sanford-Burnham Center for Chemical Genomics, 2011).

The source made the active and inactive calls.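 How the source made its calls: active means IC50 at or below 20 µM; inactive means the rest.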

Chain of Bcl-2-like protein 1 (Homo sapiens) (Q07817 whole entry, looked up): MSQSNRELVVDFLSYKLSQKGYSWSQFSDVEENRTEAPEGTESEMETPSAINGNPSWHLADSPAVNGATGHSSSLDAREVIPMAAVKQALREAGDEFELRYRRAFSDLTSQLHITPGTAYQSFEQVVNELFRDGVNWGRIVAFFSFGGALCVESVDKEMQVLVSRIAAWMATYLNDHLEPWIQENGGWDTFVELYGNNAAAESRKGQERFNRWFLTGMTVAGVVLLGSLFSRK

This test concerns the target Bcl-2-like protein 1 (Homo sapiens) (UniProt Q07817). As to the kind of experiment: displacement of Bim BH3 peptide from Bcl-XL – biochemical, fluorescence polarization, GST-Bcl-XL, FITC-Bim, selectivity assay for Bcl-B inhibitor project, SAR follow-up (AID 588578). A digest of the protocol: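 Assay system: Purified GST-Bcl-XL lacking C-terminal transmembrane region, E. coli-expressed | Reagent: FITC-Bim probe peptide | Dosing: Ten doses, twofold serial dilution | Timing: 20 min 4 °C preincubation, 10 min RT tracer binding | Read-out basis: IC50 from sigmoidal non-linear dose-response fit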
(In fluorescence polarisation assays a small probe gives low polarisation when free and higher when bound to something large.)
On to `O=C1CC(c2ccc(F)cc2)CC2=C1C(c1cccc(Cl)c1)n1ncnc1N2` (stereo not drawn), for which the IC50 is > 20 µM (inactive).
As for `O=c1c2c(-c3ccccc3)n3ncnc3nc2ccn1-c1ccccc1`, the IC50 is > 20 µM (inactive).
The result for `O=c1c2c(n3nnnc3n1Cc1ccccc1)-c1cc(F)ccc1CC21CCCC1` reads > 20 µM (inactive).
With `Cc1ccc2c(c1)-c1c(c(=O)n(Cc3ccccc3)c3nnnn13)C(C)(C)C2` the figure was > 20 µM (inactive); with `COc1ccc2c(c1)-c1c(c(=O)n(Cc3ccc(F)cc3)c3nnnn13)C(C)(C)C2`, > 20 µM (inactive).
With `O=c1c2ccccc2nc2n1C1(CCCC1)Cc1ccccc1-2` the figure was > 20 µM (inactive); with `O=c1c2cnc3ncnn3c2ccn1CCc1cnc[nH]1`, > 20 µM (inactive).
As to `O=c1[nH]c(CN2CCOCC2)nc2c1C1(CCCC1)Cc1ccccc1-2`, the IC50 is > 20 µM (inactive).
For the compound `Cn1c(NCCO)nc2c(c1=O)C1(CCCCC1)Cc1ccccc1-2`, the IC50 was > 20 µM (inactive).
With `O=c1c2c(nc3[nH]ncn13)-c1ccccc1CC21CCCCC1`, the IC50 is > 20 µM (inactive).
The result for `O=c1[nH]c(CN2CCCC2)nc2c1C1(CCCC1)Cc1ccccc1-2` reads > 20 µM (inactive); that for `Cc1ccc2c(c1)-c1c(c(=O)n(Cc3ccccc3)c3nncn13)C(C)(C)C2`, > 20 µM (inactive).
The result for `O=C1CCCC2=C1C(c1cc(Br)ccc1F)n1ncnc1N2` (stereo not drawn) reads > 20 µM (inactive); that for `Cc1ccc2c(c1)-c1c(c(=O)n(Cc3ccccc3)c3nnnn13)C1(CCCCC1)C2`, > 20 µM (inactive); that for `C=C(C)Cn1c(=O)c2c(n3cnnc13)-c1ccccc1CC21CCCC1`, > 20 µM (inactive).
On to `COc1ccc2c(c1)-c1c(c(=O)n(Cc3ccccc3)c3nncn13)C(C)(C)C2`, for which the IC50 was > 20 µM (inactive).
The result for `O=c1c2c(n3nnnc3n1Cc1ccccc1)-c1cc(F)ccc1CC21CCCCC1` reads > 20 µM (inactive).
With `CC1CC(=O)C2=C(C1)Nc1ncnn1C2c1cccnc1` (stereo not drawn), the IC50 was > 20 µM (inactive).
The result for `Cn1c(=S)[nH]c2c(c1=O)C1(CCCCC1)Cc1ccccc1-2` reads > 20 µM (inactive); that for `COc1ccc(Cn2c(=O)c3c(n4nnnc24)-c2ccccc2CC32CCCC2)cc1`, > 20 µM (inactive); that for `O=c1c2c(n3nnnc3n1-c1ccccc1)-c1ccccc1CC21CCCC1`, > 20 µM (inactive).
`O=c1c2c(n3nnnc3n1Cc1ccc(F)cc1)-c1ccccc1CC21CCCC1`: the IC50 is > 20 µM (inactive).
For the compound `O=c1[nH]c(NCCCO)nc2c1C1(CCCCC1)Cc1ccccc1-2`, the IC50 was > 20 µM (inactive).
As for `Cc1ccc2c(c1)-c1c(c(=O)n(Cc3ccc(F)cc3)c3nncn13)C1(CCCCC1)C2`, the IC50 was > 20 µM (inactive).
The result for `c1ccc(OCc2nc3c4c(ncn3n2)-c2ccccc2CC42CCCC2)cc1` reads > 20 µM (inactive).
As for `COc1ccc2c(c1)-c1c(c(=O)n(Cc3ccccc3)c3nnnn13)C1(CCCC1)C2`, the IC50 is > 20 µM (inactive).
The result for `COc1ccc(Cn2c(=O)c3c(n4nnnc24)-c2cc(C)ccc2CC3(C)C)cc1` reads > 20 µM (inactive); that for `COc1ccc(Cn2c(=O)c3c(n4cnnc24)-c2cc(C)ccc2CC3(C)C)cc1`, > 20 µM (inactive).
The result for `COc1ccc2c(c1)-c1c(c(=O)n(Cc3ccc(Cl)cc3)c3nncn13)C(C)(C)C2` reads > 20 µM (inactive); that for `O=c1c2c(n3cnnc3n1C1CCCCC1)-c1ccccc1CC21CCCCC1`, > 20 µM (inactive); that for `Cc1ccc2c(c1)-c1c(c(=O)n(Cc3ccc(Cl)cc3)c3nnnn13)C1(CCCCC1)C2`, > 20 µM (inactive).
The result for `COc1ccc2c(c1)-c1c(c(=O)n(Cc3ccc(F)cc3)c3nncn13)C(C)(C)C2` reads > 20 µM (inactive); that for `COc1ccc2c(c1)-c1c(c(=O)n(Cc3ccccc3)c3nnnn13)C(C)(C)C2`, > 20 µM (inactive); that for `C=C(C)Cn1c(=O)c2c(n3nnnc13)-c1ccccc1CC21CCCC1`, > 20 µM (inactive).
In the case of `CC1(C)Cc2ccccc2-c2c1c(=O)n(Cc1ccccc1)c1nncn21`, the IC50 was > 20 µM (inactive).
For `CC1(C)CC(n2c(=S)[nH]c3c(c2=O)C2(CCCC2)Cc2ccccc2-3)CCO1` (stereo not drawn), the IC50 is > 20 µM (inactive).
The result for `O=c1c2c(nc3n1CCS3)-c1ccccc1CC21CCCCC1` reads > 20 µM (inactive); that for `O=c1c2c(nc3[nH]ncn13)-c1ccccc1CC21CCCC1`, > 20 µM (inactive); that for `COc1ccc2c(c1)-c1c(c(=O)n(Cc3ccc(Cl)cc3)c3nnnn13)C1(CCCC1)C2`, > 20 µM (inactive).
In the case of `COc1ccc2c(c1)-c1c(c(=O)n(Cc3ccc(Cl)cc3)c3nncn13)C1(CCCC1)C2`, the IC50 is > 20 µM (inactive).
In the case of `O=c1c2cnc3nc(-c4ccccc4)nn3c2ccn1CCc1cnc[nH]1`, the IC50 was > 20 µM (inactive).
The result for `Cc1ccc2c(c1)-c1c(c(=O)n(Cc3ccc(Cl)cc3)c3nncn13)C1(CCCCC1)C2` reads > 20 µM (inactive).
With `O=c1c2c(n3cnnc3n1Cc1ccc(Cl)cc1)-c1ccccc1CC21CCCC1` the figure was > 20 µM (inactive).
The result for `Cn1c(=O)c2c(n3cnnc13)-c1ccccc1CC21CCCC1` reads > 20 µM (inactive); that for `O=c1c2c(n3nnnc3n1Cc1ccccc1)-c1ccccc1CC21CCCC1`, > 20 µM (inactive).
`O=c1c2ccccc2nc2n1C1(CCCCC1)Cc1ccccc1-2`: the IC50 was > 20 µM (inactive).
Turning to `Cc1ccc2c(c1)-c1c(c(=O)n(Cc3ccccc3)c3nncn13)C1(CCCCC1)C2`, the IC50 was > 20 µM (inactive).
The result for `O=c1c2c(n3cnnc3n1Cc1ccccc1)-c1ccccc1CC21CCCCC1` reads > 20 µM (inactive); that for `O=c1c2c(n3nnnc3n1Cc1ccccc1)-c1ccccc1CC21CCCCC1`, > 20 µM (inactive); that for `CC1(C)Cc2ccccc2-c2nc3nn[nH]n3c(=O)c21`, > 20 µM (inactive).
As for `COc1ccc2c(c1)-c1c(c(=O)n(Cc3ccc(Cl)cc3)c3nnnn13)C(C)(C)C2`, the IC50 was > 20 µM (inactive).
With `O=c1c2c(n3cnnc3n1Cc1ccccc1)-c1ccccc1CC21CCCC1` the figure was > 20 µM (inactive).
On to `COc1ccc2c(c1)-c1c(c(=O)n(Cc3ccccc3)c3nncn13)C1(CCCC1)C2`, for which the IC50 was > 20 µM (inactive).
For `Cc1ccc2c(c1)-c1c(c(=O)n(Cc3ccc(F)cc3)c3nnnn13)C1(CCCCC1)C2`, the IC50 was > 20 µM (inactive).
For `O=c1c2c(n3nnnc3n1Cc1ccc(Cl)cc1)-c1ccccc1CC21CCCC1`, the IC50 is > 20 µM (inactive).
`CC1(C)Cc2ccccc2-c2c1c(=O)n(Cc1ccccc1)c1nnnn21`: the IC50 is > 20 µM (inactive).
As to `O=C1CC(c2ccccc2F)c2c(n3ncnc3[nH]c2=O)N1` (stereo not drawn), the IC50 was > 20 µM (inactive).
In the case of `O=c1c2c(-c3ccccc3)n3ncnc3nc2ccn1-n1cnnc1`, the IC50 is > 20 µM (inactive).

What is called IC50 is the point on the concentration scale where inhibition reaches its midpoint.
